# Experiments:
# [1] = target: Serine/threonine-protein kinase Nek1 (Homo sapiens, UniProt Q96PY6); experiment: Inhibition of NEK1 in human HeLa cells lysate pre incubated for 15 mins followed by ATP acyl phosphate probe addition and measured after 10 mins by LC-MS/MS analysis; assay type: subcellular
# [2] = target: Serine/threonine-protein kinase Nek4 (Homo sapiens, UniProt P51957); experiment: Inhibition of NEK4 in human HeLa cells lysate pre incubated for 15 mins followed by ATP acyl phosphate probe addition and measured after 10 mins by LC-MS/MS analysis; assay type: subcellular
# [3] = target: Peripheral plasma membrane protein CASK (Homo sapiens, UniProt O14936); experiment: Inhibition of CASK in human HeLa cells lysate pre incubated for 15 mins followed by ADP acyl phosphate probe addition and measured after 10 mins by LC-MS/MS analysis; assay type: subcellular
# Peripheral plasma membrane protein CASK, sequence (O14936 whole entry, the tested form may be a part): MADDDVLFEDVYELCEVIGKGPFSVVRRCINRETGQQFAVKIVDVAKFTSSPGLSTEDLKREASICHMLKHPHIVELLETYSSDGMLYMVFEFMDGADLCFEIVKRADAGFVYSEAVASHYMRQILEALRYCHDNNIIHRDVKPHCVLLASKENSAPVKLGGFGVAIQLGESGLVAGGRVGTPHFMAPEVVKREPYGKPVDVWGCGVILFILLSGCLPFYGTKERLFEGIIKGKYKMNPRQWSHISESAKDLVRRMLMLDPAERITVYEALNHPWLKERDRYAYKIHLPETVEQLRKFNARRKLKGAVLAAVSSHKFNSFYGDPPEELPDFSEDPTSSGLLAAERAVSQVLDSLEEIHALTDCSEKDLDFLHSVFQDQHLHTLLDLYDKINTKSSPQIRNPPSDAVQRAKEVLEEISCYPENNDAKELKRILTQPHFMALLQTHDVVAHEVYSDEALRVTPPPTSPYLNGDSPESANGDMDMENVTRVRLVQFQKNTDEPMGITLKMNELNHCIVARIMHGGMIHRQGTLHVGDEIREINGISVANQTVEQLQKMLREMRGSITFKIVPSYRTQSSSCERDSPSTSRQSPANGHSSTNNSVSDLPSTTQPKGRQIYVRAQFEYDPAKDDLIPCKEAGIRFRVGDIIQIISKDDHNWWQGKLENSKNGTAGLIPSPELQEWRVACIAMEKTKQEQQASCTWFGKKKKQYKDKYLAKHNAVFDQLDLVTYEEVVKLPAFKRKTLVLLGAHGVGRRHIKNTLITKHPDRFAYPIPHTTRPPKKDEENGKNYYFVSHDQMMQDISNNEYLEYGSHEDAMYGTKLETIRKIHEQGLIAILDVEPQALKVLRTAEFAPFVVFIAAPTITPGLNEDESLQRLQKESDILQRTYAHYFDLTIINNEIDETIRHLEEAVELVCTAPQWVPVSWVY
# Summary of the method: (§1)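 KiNativ profiling in HeLa lysate (5 mg/mL total protein). Lysate incubated 15 min with inhibitor at 50, 10, 2, 0.8 or 0 μM. ATP or ADP acylphosphate probe then added (5 μM final) and reacted 10 min. Reaction stopped with urea and analysed by targeted MS, using up to four fragment ions per kinase peptide-probe conjugate. % inhibition taken against untreated lysate. Run in duplicate.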
# [4] = Inhibition of MSK1/2 in human HeLa cells lysate pre incubated for 15 mins followed by ADP acyl phosphate probe addition and measured after 10 mins by LC-MS/MS analysis; assay type: subcellular
# [5] = target: Serine/threonine-protein kinase D3 (Homo sapiens, UniProt O94806); experiment: Inhibition of PKD3 in human HeLa cells lysate pre incubated for 15 mins followed by ADP acyl phosphate probe addition and measured after 10 mins by LC-MS/MS analysis; assay type: subcellular
# Serine/threonine-protein kinase D3, sequence (O94806 whole entry, the tested form may be a part): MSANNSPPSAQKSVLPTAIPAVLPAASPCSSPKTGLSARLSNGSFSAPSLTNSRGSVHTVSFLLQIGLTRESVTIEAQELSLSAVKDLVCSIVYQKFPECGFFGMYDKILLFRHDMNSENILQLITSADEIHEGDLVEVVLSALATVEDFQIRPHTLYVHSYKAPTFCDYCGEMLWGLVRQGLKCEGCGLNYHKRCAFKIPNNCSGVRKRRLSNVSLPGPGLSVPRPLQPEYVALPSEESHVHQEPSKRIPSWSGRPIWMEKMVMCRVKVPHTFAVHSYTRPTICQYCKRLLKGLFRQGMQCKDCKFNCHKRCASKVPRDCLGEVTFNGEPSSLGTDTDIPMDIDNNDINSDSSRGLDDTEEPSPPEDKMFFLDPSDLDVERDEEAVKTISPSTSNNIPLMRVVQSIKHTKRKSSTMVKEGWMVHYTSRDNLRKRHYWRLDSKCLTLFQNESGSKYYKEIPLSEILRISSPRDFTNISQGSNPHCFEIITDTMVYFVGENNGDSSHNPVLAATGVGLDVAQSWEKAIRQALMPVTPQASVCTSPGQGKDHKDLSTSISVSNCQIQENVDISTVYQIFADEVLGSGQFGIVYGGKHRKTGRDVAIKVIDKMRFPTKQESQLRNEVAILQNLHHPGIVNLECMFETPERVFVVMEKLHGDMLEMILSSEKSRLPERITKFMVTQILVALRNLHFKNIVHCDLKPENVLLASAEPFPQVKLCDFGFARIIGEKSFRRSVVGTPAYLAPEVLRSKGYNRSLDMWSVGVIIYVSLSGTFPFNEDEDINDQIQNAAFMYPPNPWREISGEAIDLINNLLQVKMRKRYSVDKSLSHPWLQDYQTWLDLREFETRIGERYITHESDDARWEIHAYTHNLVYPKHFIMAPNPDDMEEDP
# [6] = target: Ribosomal protein S6 kinase alpha-1 (Homo sapiens, UniProt Q15418); experiment: Inhibition of RSK1 domain 2 K2 site in human HeLa cells lysate at 50 uM pre incubated for 15 mins followed by ADP acyl phosphate probe addition and measured after 10 mins by LC-MS/MS analysis relative to control; assay type: subcellular; settings: time 25.0 min
# [7] = target: T1, Mitogen-activated protein kinase kinase kinase kinase 2 (Homo sapiens) (UniProt Q12851); experiment: Inhibition of GCK in human HeLa cells lysate at 10 uM pre incubated for 15 mins followed by ADP acyl phosphate probe addition and measured after 10 mins by LC-MS/MS analysis relative to control; assay type: subcellular; settings: time 25.0 min
# T1 sequence (whole entry): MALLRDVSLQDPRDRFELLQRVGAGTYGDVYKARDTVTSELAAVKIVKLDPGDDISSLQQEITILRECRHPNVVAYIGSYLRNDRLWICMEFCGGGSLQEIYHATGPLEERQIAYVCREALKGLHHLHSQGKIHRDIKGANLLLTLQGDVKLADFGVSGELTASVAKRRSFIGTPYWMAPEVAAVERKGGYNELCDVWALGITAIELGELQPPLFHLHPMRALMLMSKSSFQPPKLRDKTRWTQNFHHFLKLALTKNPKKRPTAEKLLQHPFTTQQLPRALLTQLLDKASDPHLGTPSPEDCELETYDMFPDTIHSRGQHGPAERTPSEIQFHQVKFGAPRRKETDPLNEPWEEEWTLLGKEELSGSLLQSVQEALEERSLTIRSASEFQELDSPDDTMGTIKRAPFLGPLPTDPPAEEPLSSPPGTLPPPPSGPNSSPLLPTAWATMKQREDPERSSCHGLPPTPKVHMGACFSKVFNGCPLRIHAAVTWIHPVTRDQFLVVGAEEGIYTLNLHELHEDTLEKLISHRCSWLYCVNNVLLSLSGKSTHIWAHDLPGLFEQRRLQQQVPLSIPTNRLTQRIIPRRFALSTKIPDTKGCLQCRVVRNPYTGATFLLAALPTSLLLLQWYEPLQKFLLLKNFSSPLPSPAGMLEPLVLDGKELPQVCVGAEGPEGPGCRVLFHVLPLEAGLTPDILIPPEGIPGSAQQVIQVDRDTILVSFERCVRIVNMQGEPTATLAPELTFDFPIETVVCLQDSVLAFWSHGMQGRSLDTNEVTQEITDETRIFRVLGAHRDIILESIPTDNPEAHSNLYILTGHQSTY
# [8] = target: T2, Cyclin-dependent kinase 2 (Homo sapiens, UniProt P24941); experiment: Inhibition of CDK2 in human HeLa cells lysate at 10 uM pre incubated for 15 mins followed by ADP acyl phosphate probe addition and measured after 10 mins by LC-MS/MS analysis relative to control; assay type: subcellular; settings: time 25.0 min; summary of the method: as §1
# [9] = Inhibition of PCTAIRE2/3 in human HeLa cells lysate at 10 uM pre incubated for 15 mins followed by ADP acyl phosphate probe addition and measured after 10 mins by LC-MS/MS analysis relative to control; settings: 25 min, condition cancer
# [10] = target: T2, Cyclin-dependent kinase 2; experiment: Inhibition of CDK2 K2 site in human HeLa cells lysate at 10 uM pre incubated for 15 mins followed by ADP acyl phosphate probe addition and measured after 10 mins by LC-MS/MS analysis relative to control; assay type: subcellular; settings: time 25.0 min; summary of the method: as §1
# [11] = target: Protein kinase C iota type (Homo sapiens) (UniProt P41743); experiment: Inhibition of PKCiota in human HeLa cells lysate at 2 uM pre incubated for 15 mins followed by ADP acyl phosphate probe addition and measured after 10 mins by LC-MS/MS analysis relative to control; assay type: subcellular; settings: time 25.0 min
# Protein kinase C iota type (Homo sapiens), sequence (P41743 whole entry): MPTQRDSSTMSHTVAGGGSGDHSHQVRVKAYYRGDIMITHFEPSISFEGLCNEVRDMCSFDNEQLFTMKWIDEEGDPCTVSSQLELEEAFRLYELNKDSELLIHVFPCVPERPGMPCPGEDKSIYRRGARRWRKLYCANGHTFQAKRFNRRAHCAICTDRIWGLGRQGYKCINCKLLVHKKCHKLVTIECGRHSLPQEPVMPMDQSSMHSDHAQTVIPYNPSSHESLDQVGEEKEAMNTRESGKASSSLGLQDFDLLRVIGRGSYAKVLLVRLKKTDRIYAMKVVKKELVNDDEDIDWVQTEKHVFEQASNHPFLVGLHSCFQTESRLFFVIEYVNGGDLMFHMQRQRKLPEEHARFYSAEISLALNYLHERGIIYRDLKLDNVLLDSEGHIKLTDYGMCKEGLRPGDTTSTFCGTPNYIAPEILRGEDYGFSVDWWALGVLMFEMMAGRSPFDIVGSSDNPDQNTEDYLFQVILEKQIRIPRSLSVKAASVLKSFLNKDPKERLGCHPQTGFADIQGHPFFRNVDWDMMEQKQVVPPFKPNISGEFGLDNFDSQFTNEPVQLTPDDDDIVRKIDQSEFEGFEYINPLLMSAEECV
# AMPK alpha1/alpha2 = AMPK alpha1/alpha2 (Homo sapiens, UniProt P54646+Q13131); experiment: Inhibition of AMPKalpha1/2 in human HeLa cells lysate at 50 uM pre incubated for 15 mins followed by ATP acyl phosphate probe addition and measured after 10 mins by LC-MS/MS analysis relative to control; assay type: subcellular; settings: time 25.0 min
# Summary of the method: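 HeLa cell lysates (5 mg/mL total protein) were preincubated with inhibitor at 0, 0.8, 2, 10 or 50 μM for 15 min. ATP or ADP acylphosphate probe was then added (5 μM final) for 10 min, and reactions were stopped with urea. Up to four fragment ions per kinase probe-peptide were quantified by targeted MS. % inhibition was taken relative to untreated lysate. Run in duplicate.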
# [12] = target: Serine/threonine-protein kinase Aurora (Homo sapiens, UniProt Q96GD4+Q9UQB9+O14965); experiment: Inhibition of AurA/AurB/AurC in human HeLa cells lysate at 50 uM pre incubated for 15 mins followed by ATP acyl phosphate probe addition and measured after 10 mins by LC-MS/MS analysis relative to control; assay type: subcellular; settings: time 25.0 min
# Serine/threonine-protein kinase Aurora, sequence (O14965 whole entry, looked up, the tested form may be a part): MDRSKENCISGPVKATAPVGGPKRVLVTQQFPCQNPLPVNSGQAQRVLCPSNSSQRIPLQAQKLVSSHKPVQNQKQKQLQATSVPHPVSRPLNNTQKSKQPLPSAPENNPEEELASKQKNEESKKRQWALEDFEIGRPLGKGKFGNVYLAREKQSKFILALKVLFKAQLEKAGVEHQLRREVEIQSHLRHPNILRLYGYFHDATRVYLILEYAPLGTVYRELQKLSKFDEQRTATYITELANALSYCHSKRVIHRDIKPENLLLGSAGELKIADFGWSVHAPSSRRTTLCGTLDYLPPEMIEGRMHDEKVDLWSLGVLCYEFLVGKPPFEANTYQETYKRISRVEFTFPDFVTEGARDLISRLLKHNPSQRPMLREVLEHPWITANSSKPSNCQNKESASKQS
# Serine/threonine-protein kinase Aurora, sequence (Q96GD4 whole entry, looked up, the tested form may be a part): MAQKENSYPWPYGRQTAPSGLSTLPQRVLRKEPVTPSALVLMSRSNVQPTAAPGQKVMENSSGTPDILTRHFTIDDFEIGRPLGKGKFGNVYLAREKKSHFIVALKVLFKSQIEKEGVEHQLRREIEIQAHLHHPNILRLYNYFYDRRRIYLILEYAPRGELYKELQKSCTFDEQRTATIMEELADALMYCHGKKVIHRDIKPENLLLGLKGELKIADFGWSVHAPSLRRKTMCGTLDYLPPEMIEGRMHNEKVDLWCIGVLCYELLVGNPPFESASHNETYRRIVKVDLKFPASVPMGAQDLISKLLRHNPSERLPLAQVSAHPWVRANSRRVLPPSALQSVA
# Serine/threonine-protein kinase Aurora, sequence (Q9UQB9 whole entry, looked up, the tested form may be a part): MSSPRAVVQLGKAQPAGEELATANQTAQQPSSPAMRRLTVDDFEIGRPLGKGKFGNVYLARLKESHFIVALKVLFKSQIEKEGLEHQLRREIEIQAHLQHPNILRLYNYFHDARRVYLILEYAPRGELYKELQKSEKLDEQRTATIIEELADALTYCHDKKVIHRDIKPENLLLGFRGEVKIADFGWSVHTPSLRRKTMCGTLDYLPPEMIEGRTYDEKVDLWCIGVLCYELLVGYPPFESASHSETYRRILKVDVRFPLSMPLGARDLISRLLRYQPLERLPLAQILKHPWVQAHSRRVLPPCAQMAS
# Summary of the method: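 KiNativ-type profiling in HeLa lysate (5 mg/mL total protein). Lysate preincubated 15 min with inhibitor at 50, 10, 2, 0.8 or 0 μM, then ATP or ADP acylphosphate probe added (5 μM final) for 10 min. Reaction stopped with urea and analysed by targeted MS, using up to four fragment ions per kinase peptide-probe conjugate. % inhibition calculated against untreated lysate. Duplicate reactions.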
# [13] = target: MAP/microtubule affinity-regulating kinase 3 (Homo sapiens, UniProt P27448); experiment: Inhibition of MARK3 in human HeLa cells lysate at 50 uM pre incubated for 15 mins followed by ATP acyl phosphate probe addition and measured after 10 mins by LC-MS/MS analysis relative to control; assay type: subcellular; settings: time 25.0 min
# [14] = Plasma concentration in C57Bl/6 mouse at 50 mg/kg, ip administered for 1 day and measured 8 hr post last dose by LC-MS/MS analysis; assay type: ADME, organism-based
# [15] = Toxicity in C57Bl/6 mouse assessed as effect on total bilirubin level at 50 mg/kg, ip for 14 days (reference value: 0.3 mg/dl); assay type: organism-based; settings: in vivo, 336 h, time 14 day
# Serine/threonine-protein kinase Nek1, sequence (Q96PY6 whole entry): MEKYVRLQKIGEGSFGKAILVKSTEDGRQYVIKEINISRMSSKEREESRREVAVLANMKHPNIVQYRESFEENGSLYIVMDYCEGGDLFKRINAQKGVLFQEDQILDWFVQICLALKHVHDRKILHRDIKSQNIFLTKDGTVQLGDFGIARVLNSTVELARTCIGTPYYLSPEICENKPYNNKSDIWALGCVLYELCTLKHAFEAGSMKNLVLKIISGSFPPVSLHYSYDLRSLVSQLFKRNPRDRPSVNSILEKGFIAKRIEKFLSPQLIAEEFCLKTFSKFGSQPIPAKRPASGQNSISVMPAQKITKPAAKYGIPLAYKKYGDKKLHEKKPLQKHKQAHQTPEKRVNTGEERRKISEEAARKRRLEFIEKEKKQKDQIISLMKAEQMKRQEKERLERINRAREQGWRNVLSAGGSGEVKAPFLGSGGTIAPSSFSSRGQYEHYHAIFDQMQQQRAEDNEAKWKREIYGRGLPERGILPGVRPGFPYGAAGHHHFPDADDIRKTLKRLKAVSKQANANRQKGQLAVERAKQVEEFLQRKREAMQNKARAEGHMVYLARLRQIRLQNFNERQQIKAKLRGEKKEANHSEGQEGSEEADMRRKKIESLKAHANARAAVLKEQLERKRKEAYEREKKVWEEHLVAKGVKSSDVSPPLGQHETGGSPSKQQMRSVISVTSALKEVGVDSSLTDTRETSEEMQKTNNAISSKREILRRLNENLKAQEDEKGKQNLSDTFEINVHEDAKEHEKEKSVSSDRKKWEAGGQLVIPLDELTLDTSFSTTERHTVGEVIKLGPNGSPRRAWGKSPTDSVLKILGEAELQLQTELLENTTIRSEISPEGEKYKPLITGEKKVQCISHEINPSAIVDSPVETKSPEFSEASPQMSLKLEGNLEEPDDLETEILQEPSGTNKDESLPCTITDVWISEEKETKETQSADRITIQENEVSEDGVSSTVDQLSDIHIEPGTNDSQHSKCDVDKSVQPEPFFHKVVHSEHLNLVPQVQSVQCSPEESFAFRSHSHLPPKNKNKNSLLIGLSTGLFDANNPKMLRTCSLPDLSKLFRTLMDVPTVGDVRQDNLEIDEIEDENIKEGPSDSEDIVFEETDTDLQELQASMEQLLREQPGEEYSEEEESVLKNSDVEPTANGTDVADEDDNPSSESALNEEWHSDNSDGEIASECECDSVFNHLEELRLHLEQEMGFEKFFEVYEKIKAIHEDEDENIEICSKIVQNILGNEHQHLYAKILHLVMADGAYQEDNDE
smiles,measurement,setting,value
CCOc1cc(N2CCC(O)CC2)ccc1Nc1ncc2c(n1)N(C)c1ccccc1C(=O)N2C,IC50,[1],> 50 µM
same,IC50,[2],> 50 µM
same,IC50,[3],> 50 µM
same,IC50,[4],> 50 µM
same,IC50,[5],> 50 µM
same,inhibition,[6],65.6%
same,inhibition,[7],-8.4%
same,inhibition,[8],-3.8%
same,inhibition at 10 µM,[9],-4.4%
same,inhibition,[10],-7.5%
same,inhibition,[11],18.9%
same,inhibition,AMPK alpha1/alpha2,32%
same,inhibition,[12],10.2%
same,inhibition,[13],6.2%
same,concentration at 24 h,[14],10.2 µM
same,Activity,[15],0.3 mg/dL

# — ChEMBL document CHEMBL5661979, “Pharmacological inhibition of BMK1 suppresses tumor growth through promyelocytic leukemia protein” (Cancer Cell, 2010)
